Holding throughout (type): cell-based
In experiment [1] the target is Prostaglandin E2 receptor EP4 subtype (Homo sapiens, UniProt P35408). The experiment is described as follows: Binding affinity towards EP4 receptor expressed in HEK293 ebna cells recombinantly expressing the corresponding human prostanoid cDNAs.
Experiment [2] has as its target T1, Prostaglandin E2 receptor EP3 subtype (Homo sapiens, UniProt P43115).
T1 sequence (P43115 whole entry): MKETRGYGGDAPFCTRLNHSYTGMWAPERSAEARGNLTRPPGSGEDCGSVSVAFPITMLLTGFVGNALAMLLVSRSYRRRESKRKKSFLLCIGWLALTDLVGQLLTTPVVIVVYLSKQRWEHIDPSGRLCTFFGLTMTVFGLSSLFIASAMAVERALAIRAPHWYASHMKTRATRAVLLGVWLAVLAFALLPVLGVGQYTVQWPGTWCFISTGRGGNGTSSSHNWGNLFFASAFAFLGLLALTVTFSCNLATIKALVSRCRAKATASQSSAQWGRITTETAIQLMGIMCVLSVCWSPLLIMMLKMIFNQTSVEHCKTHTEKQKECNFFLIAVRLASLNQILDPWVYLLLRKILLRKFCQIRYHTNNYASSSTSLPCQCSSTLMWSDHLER
The experiment in a line: Binding affinity towards EP3 receptor expressed in HEK293 ebna cells recombinantly expressing the corresponding human prostanoid cDNAs. The gist of the method: (§1)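 Competition binding used membrane preparations, not intact cells, from HEK293ebna cells expressing each recombinant human prostanoid receptor cDNA.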

The target of experiment [3] is Prostaglandin E2 receptor EP2 subtype (Homo sapiens, UniProt P43116). The experiment in a line: Binding affinity towards EP2 receptor expressed in HEK293 ebna cells recombinantly expressing the corresponding human prostanoid cDNAs. The gist of the method: as §1
Experiment [4] concerns the target Prostaglandin F2-alpha receptor (Homo sapiens, UniProt P43088). The experiment is described as follows: Binding affinity towards FP receptor expressed in HEK293 ebna cells recombinantly expressing the corresponding human prostanoid cDNAs. The procedure, abridged: as §1
For the next experiment, the target named is T2, Thromboxane A2 receptor (Homo sapiens, UniProt P21731).
T2 sequence (P21731 whole entry): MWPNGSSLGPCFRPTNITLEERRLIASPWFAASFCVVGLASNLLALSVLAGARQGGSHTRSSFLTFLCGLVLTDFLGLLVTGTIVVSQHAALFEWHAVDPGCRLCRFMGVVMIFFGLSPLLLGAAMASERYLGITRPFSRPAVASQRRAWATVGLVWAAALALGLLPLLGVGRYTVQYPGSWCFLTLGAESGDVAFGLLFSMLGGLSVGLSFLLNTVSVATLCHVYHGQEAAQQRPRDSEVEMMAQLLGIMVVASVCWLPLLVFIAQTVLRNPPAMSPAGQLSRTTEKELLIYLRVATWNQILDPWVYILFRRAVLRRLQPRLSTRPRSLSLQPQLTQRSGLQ
The experiment in a line: Binding affinity towards TP receptor expressed in HEK293 ebna cells recombinantly expressing the corresponding human prostanoid cDNAs. The gist of the method: as §1

In experiment [5] the target is T3, Prostaglandin E2 receptor EP1 subtype (Homo sapiens, UniProt P34995).
T3 sequence (P34995 whole entry): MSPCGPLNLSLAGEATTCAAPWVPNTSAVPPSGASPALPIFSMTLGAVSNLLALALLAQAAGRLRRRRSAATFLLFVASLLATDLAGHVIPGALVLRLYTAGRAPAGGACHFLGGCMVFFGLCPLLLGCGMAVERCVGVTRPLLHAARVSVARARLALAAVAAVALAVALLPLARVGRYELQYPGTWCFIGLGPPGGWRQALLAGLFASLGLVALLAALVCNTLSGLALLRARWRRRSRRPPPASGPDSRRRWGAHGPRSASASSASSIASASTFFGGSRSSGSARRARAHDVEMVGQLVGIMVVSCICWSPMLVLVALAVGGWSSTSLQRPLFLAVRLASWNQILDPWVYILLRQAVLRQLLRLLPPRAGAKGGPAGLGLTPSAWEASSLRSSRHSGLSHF
The experiment in a line: Binding affinity towards EP1 receptor expressed in HEK293 ebna cells recombinantly expressing the corresponding human prostanoid cDNAs. The procedure, abridged: as §1

The target of another experiment is Prostacyclin receptor (Homo sapiens, UniProt P43119). The experiment in a line: Binding affinity towards IP receptor expressed in HEK293 ebna cells recombinantly expressing the corresponding human prostanoid cDNAs. The gist of the method: as §1
The target of experiment [6] is T4, Prostaglandin D2 receptor (Homo sapiens, UniProt Q13258).
T4 sequence (Q13258 whole entry): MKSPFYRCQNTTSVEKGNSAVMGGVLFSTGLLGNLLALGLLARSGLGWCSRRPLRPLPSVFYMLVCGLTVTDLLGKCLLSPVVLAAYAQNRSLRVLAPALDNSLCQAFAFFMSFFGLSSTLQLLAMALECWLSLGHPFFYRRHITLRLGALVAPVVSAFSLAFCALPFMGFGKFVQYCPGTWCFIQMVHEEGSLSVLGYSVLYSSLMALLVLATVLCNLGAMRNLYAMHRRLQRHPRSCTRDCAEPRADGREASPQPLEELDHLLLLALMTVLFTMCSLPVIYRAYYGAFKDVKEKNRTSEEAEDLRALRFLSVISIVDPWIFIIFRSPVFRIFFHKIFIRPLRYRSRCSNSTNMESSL
The experiment in a line: Binding affinity towards DP receptor expressed in HEK293 ebna cells recombinantly expressing the corresponding human prostanoid cDNAs. The gist of the method: as §1

This note sets out measurements from ChEMBL document CHEMBL1136653, “Discovery of a potent and selective agonist of the prostaglandin EP4 receptor” (Bioorg Med Chem Lett, 2003).

The structures appear in SMILES notation. A value given as a limit tells only on which side of the number the result lay.

Chain of Prostacyclin receptor (P43119 whole entry): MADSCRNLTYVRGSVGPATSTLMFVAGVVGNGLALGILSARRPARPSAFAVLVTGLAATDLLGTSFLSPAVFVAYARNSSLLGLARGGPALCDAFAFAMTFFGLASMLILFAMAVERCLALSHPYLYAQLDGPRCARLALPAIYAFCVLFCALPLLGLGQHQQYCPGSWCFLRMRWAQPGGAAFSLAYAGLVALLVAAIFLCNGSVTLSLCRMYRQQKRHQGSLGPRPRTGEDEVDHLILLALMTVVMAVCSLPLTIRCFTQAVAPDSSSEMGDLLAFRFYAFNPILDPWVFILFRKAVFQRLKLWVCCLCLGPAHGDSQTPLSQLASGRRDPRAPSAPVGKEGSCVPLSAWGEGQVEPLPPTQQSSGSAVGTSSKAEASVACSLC
Chain of Prostaglandin E2 receptor EP4 subtype (P35408 whole entry): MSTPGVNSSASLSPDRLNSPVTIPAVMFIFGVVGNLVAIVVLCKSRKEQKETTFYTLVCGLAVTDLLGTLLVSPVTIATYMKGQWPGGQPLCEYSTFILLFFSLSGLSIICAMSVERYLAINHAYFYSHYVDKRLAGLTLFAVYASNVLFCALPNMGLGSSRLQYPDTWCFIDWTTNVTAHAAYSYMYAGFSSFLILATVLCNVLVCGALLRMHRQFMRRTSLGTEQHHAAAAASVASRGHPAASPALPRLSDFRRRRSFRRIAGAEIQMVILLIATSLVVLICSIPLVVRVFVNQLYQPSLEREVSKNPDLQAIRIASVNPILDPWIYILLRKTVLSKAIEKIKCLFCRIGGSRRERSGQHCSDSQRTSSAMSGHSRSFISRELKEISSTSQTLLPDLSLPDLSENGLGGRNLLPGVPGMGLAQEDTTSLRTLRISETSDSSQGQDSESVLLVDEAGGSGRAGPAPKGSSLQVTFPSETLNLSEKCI
Chain of Prostaglandin F2-alpha receptor (P43088 whole entry): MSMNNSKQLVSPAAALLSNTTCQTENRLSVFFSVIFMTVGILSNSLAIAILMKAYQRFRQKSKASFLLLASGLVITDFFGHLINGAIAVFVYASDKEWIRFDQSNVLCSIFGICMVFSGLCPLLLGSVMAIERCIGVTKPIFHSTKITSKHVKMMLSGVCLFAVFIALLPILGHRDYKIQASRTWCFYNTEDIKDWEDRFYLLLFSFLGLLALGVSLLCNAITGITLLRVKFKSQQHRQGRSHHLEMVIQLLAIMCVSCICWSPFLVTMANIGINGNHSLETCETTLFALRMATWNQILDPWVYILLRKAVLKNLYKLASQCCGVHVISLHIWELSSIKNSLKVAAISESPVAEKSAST
Chain of Prostaglandin E2 receptor EP2 subtype (P43116 whole entry): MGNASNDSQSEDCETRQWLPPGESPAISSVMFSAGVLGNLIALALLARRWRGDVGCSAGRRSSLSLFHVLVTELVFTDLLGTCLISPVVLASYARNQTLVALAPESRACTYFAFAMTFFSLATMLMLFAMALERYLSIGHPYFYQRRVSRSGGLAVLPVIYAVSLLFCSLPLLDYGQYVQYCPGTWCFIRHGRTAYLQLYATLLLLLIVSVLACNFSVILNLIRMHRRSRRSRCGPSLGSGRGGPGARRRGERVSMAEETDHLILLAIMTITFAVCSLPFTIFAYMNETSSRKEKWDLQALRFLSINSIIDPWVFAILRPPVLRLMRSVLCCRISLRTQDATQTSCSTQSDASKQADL

With `CCCCCC(O)/C=C/[C@H]1CCC(=O)N1CCCCCCC(=O)O` (some centres undefined), the Ki (as a rule, the dissociation constant of the complex between target and ligand, obtained from inhibition or displacement) in experiment [1] is 0.006 µM; in experiment [2] it was 0.419 µM; in experiment [3], 6.68 µM; in experiment [4], above 13 µM; at Thromboxane A2 receptor, above 13 µM; in experiment [5], above 13 µM. For the same compound, the Ki (on Prostacyclin receptor; in experiment [6]) was above 13 µM throughout.
As to `COCc1cccc(CC(O)/C=C/[C@H]2CCC(=O)N2CCCCCCC(=O)O)c1` (some centres undefined), the Ki in experiment [1] is 0.0036 µM; in experiment [2] it was above 13 µM; in experiment [3], above 13 µM; in experiment [4] it was above 13 µM; at Thromboxane A2 receptor it was above 13 µM; in experiment [5], above 13 µM. The Ki (on Prostacyclin receptor; in experiment [6]) was above 13 µM throughout.
Take `O=C1CC[C@H](/C=C/C(O)Cc2ccccc2)N1CCCCSc1nnn[nH]1` (some centres undefined): the Ki was 0.243 µM in experiment [1]; above 13 µM in experiment [2]; above 13 µM in experiment [3]; above 13 µM in experiment [4]; above 13 µM on Thromboxane A2 receptor; above 13 µM in experiment [5]. In addition, the Ki (on Prostacyclin receptor; in experiment [6]) was above 13 µM each time.
With `O=C1CC[C@H](/C=C/[C@@H](O)Cc2ccccc2)N1CCCCCCc1nnn[nH]1.O=C1CC[C@H](/C=C/[C@H](O)Cc2ccccc2)N1CCCCCCc1nnn[nH]1`, the Ki in experiment [1] is 0.0025 µM; in experiment [2], above 13 µM; in experiment [3], above 13 µM; in experiment [4] it was above 13 µM; on Thromboxane A2 receptor, above 13 µM; in experiment [5] it was above 13 µM. Also, the inhibition constant Ki (at Prostacyclin receptor; in experiment [6]) was above 13 µM throughout.
In the case of `CCCCCC(O)CCC1CCC(=O)N1CCCCCCC(=O)O` (centres undefined), the inhibition constant (Ki) is 0.035 µM in experiment [1]; 2 µM in experiment [2]; 3 µM in experiment [3]; above 13 µM in experiment [4]; above 13 µM at Thromboxane A2 receptor; above 13 µM in experiment [5]. Further, the Ki (at Prostacyclin receptor; in experiment [6]) was above 13 µM in each case.
As for `CCCCCC(O)/C=C/[C@@H]1CCC(=O)N1CCCCCCC(=O)O` (some centres undefined), the Ki was 1.41 µM in experiment [1]; 1.22 µM in experiment [2]; above 13 µM in experiment [3]; above 13 µM in experiment [4]; above 13 µM at Thromboxane A2 receptor; above 13 µM in experiment [5]. In addition, the Ki (on Prostacyclin receptor; in experiment [6]) was above 13 µM in each case.
For `O=C(O)CSCCCCN1C(=O)CC[C@@H]1/C=C/C(O)Cc1ccccc1` (some centres undefined), the inhibition constant Ki is 0.013 µM in experiment [1]; above 13 µM in experiment [2]; above 13 µM in experiment [3]; above 13 µM in experiment [4]; above 13 µM on Thromboxane A2 receptor; above 13 µM in experiment [5]. Moreover, the Ki (on Prostacyclin receptor; in experiment [6]) was above 13 µM each time.
For the compound `COC(=O)CSCCCCN1C(=O)CC[C@@H]1/C=C/C(O)Cc1ccccc1` (some centres undefined), the Ki was 0.443 µM in experiment [1]; above 13 µM in experiment [2]; above 13 µM in experiment [3]; above 13 µM in experiment [4]; above 13 µM at Thromboxane A2 receptor; above 13 µM in experiment [5]. Besides, the inhibitory constant (Ki) (on Prostacyclin receptor; in experiment [6]) was above 13 µM in each case.
As to `CCCCCC(O)CC[C@@H]1CCC(=O)N1CCCCCCC(=O)O` (some centres undefined), the inhibition constant Ki in experiment [1] is 1.11 µM; in experiment [2], 2.32 µM; in experiment [3] it was 3.61 µM; in experiment [4], above 13 µM; on Thromboxane A2 receptor, above 13 µM; in experiment [5], above 13 µM. Further, the Ki (on Prostacyclin receptor; in experiment [6]) was above 13 µM in each case.
On to `O=C(O)CCCCCCN1C(=O)CC[C@@H]1/C=C/C(O)CCc1ccccc1` (some centres undefined), for which the Ki was 0.102 µM in experiment [1]; 2.01 µM in experiment [2]; above 13 µM in experiment [3]; above 13 µM in experiment [4]; above 13 µM at Thromboxane A2 receptor; above 13 µM in experiment [5]. The Ki (at Prostacyclin receptor; in experiment [6]) was above 13 µM in each case.
For the compound `O=C1CC[C@H](/C=C/C(O)Cc2ccccc2)N1CCCCSCc1nn[nH]n1` (some centres undefined), the inhibition constant (Ki) in experiment [1] is 0.066 µM; in experiment [2], above 13 µM; in experiment [3] it was above 13 µM; in experiment [4], above 13 µM; at Thromboxane A2 receptor, above 13 µM; in experiment [5] it was above 13 µM. Also, the Ki (at Prostacyclin receptor; in experiment [6]) was above 13 µM throughout.
On to `CCCCCC(O)CC[C@H]1CCC(=O)N1CCCCCCC(=O)O` (some centres undefined), for which the inhibitory constant (Ki) in experiment [1] was 0.028 µM; in experiment [2], 0.7 µM; in experiment [3] it was 4.05 µM; in experiment [4], above 13 µM; at Thromboxane A2 receptor, above 13 µM; in experiment [5], above 13 µM. For the same compound, the Ki (on Prostacyclin receptor; in experiment [6]) was above 13 µM each time.
For the compound `O=C(O)CCCCCCN1C(=O)CC[C@@H]1/C=C/C(O)C1(c2ccccc2)CC1` (some centres undefined), the Ki was 0.012 µM in experiment [1]; 3.34 µM in experiment [2]; above 13 µM in experiment [3]; above 13 µM in experiment [4]; above 13 µM on Thromboxane A2 receptor; above 13 µM in experiment [5]. Further, the inhibition constant Ki (on Prostacyclin receptor; in experiment [6]) was above 13 µM throughout.
With `O=C(O)CCCCCCN1C(=O)CC[C@@H]1/C=C/C(O)C1CCCCC1` (some centres undefined), the Ki was 3.5 µM in experiment [1]; above 13 µM in experiment [2]; above 13 µM in experiment [3]; above 13 µM in experiment [4]; above 13 µM at Thromboxane A2 receptor; above 13 µM in experiment [5]. Moreover, the inhibitory constant (Ki) (at Prostacyclin receptor; in experiment [6]) was above 13 µM in each case.
On to `CC(C)(c1ccccc1)C(O)/C=C/[C@H]1CCC(=O)N1CCCCCCC(=O)O` (some centres undefined), for which the Ki in experiment [1] is 0.062 µM; in experiment [2], 10.6 µM; in experiment [3], above 13 µM; in experiment [4], above 13 µM; on Thromboxane A2 receptor, above 13 µM; in experiment [5], above 13 µM. Also, the Ki (at Prostacyclin receptor; in experiment [6]) was above 13 µM in each case.
For `O=C1CC[C@H](/C=C/[C@H](O)Cc2ccccc2)N1CCCCCCc1nnn[nH]1`, the Ki in experiment [1] was 0.23 µM; in experiment [2], above 13 µM; in experiment [3], above 13 µM; in experiment [4], above 13 µM; on Thromboxane A2 receptor, above 13 µM; in experiment [5], above 13 µM. Further, the Ki (on Prostacyclin receptor; in experiment [6]) was above 13 µM throughout.
Turning to `O=C(O)CCSCCCCN1C(=O)CC[C@@H]1/C=C/C(O)Cc1ccccc1` (some centres undefined), the inhibitory constant (Ki) in experiment [1] was 0.14 µM; in experiment [2] it was above 13 µM; in experiment [3], above 13 µM; in experiment [4] it was above 13 µM; at Thromboxane A2 receptor, above 13 µM; in experiment [5], above 13 µM. For the same compound, the Ki (at Prostacyclin receptor; in experiment [6]) was above 13 µM throughout.
As for `CC(O)(/C=C/[C@H]1CCC(=O)N1CCCCCCC(=O)O)Cc1ccccc1` (some centres undefined), the Ki in experiment [1] was 2.1 µM; in experiment [2] it was above 13 µM; in experiment [3], above 13 µM; in experiment [4] it was above 13 µM; at Thromboxane A2 receptor it was above 13 µM; in experiment [5], above 13 µM. Moreover, the inhibition constant Ki (at Prostacyclin receptor; in experiment [6]) was above 13 µM throughout.
